Screening data (PubChem)
The list is not random: actives were taken first. Their share in the collection is about 1.2%.
TPT1 inh = C. albicans TPT1 enzyme inhibition | actives 0.81% (n = 300,000) | inhibition, % at 5 µM | recombinant caTPT1, FP RNA substrate dephosphorylation;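 active means inhibition above the mean of all tested compounds plus 3 SD, set per screening campaign, cut at about 24% in these data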;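 further: plate controls were DMSO alone for no effect and ferristatin control at 100 nM for full effect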
procasp7 counter = counter-screen: procaspase-7 (human) activation. P55210. recombinant procaspase-7, Ac-DEVD-pNA absorbance 405 nm; D23A/D198A/D206A triple mutant, cannot self-cleave; scale: DMSO 0, 5 µM enzyme 100. activation, % at 8.5 µM. actives 0.093% (n = 330,000). AID 463210;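 active means percent activation above the screen-wide mean plus 3 SD, cut at about 25% in these data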
Target sequence (P55210 whole entry D23A/D198A/D206A): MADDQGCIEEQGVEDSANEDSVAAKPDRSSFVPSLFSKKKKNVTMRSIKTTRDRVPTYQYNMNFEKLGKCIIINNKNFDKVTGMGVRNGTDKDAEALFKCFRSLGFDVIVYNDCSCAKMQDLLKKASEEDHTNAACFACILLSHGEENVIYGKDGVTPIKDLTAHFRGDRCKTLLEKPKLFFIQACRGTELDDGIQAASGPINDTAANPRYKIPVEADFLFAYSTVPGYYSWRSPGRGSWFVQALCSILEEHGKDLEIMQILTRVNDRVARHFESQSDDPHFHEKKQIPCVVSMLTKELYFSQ
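signal = Epi-absorbance of released pNA at 405 nm, two timepoints | assay system = Uncleavable procaspase-7 mutant enzyme | reagent = Ac-DEVD-pNA substrate, 400 µM as added | times = 1 h enzyme–compound preincubation and 2 h substrate reaction, both 25 °C | benchmarks = low DMSO alone, high DMSO plus 5 µM PC-7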
IDE cell activ = boosts human insulin-degrading enzyme activity in HEK cells | FAbeta-B cleavage, fluorescence polarization; 0% vehicle, 100% cell-free pure enzyme wells | activation, % at 5.96 µM | actives 0.073% (n = 340,000) | AID 493087;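 active means activation above the mean of all tested compounds plus 3 SD, set per screening campaign, cut at about 17% in these data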
IDE cell inh = inhibits human insulin-degrading enzyme in HEK cells. actives 0.41% (n = 320,000). inhibition, % at 5.59 µM. FAbetaB cleavage, fluorescence polarization. P14735;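 active means percent inhibition above the average of all tested compounds plus 3 SD, set per screening campaign, cut at about 16% in these data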;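 further: IDE supplied by intact live HEK cells; FP after avidin binding of uncleaved biotin substrate so inhibition keeps polarization high; 0% = DMSO wells and 100% = 60 µM reference IDE inhibitor Ii1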
proCasp3 act = activators of human procaspase-3; P42574; recombinant procaspase-3 D3A, Ac-DEVD-pNA absorbance 405 nm; AID 463141; activation, % at 8.5 µM; actives 0.11% (n = 330,000);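 active means activation above the mean of all tested compounds plus 3 SD, cut at about 21% in these data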;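 further: 0% = DMSO alone and 100% = DMSO wells spiked with extra 5 µM PC-3 D3A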
Target sequence (P42574 whole entry D9A/D28A/D175A): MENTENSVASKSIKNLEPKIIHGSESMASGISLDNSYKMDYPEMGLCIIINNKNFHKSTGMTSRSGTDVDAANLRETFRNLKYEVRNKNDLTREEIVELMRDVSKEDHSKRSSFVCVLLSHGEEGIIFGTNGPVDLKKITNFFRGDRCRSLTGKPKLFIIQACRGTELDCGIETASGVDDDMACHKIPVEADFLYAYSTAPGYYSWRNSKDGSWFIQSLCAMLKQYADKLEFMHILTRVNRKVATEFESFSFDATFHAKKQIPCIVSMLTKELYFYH
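Test system: Procaspase-3 D3A mutant, all three cleavage aspartates alanine | Dosing: Single dose, 8.5 µM nominal compound, 0.8% DMSO | Schedule: 1 h preincubation, 2 h reaction | Technique: 405 nm absorbance of p-nitroaniline, reads at 0 and 120 min | Repeats: One well per compound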
IDE inh confirm = confirmation of human insulin-degrading enzyme inhibitors in cells. shares compounds with IDE cell inh. HEK cells, FAbetaB cleavage, fluorescence polarization. inhibition, % at 5.59 µM. actives 51% (n = 1,200). AID 435028;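 active means mean inhibition across triplicate wells above the cutoff set by the earlier primary insulin-degrading enzyme screen, cut at about 16% in these data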;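 further: 0% = DMSO wells and 100% = 60 µM reference IDE inhibitor Ii1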
HEK293 tox = kills HEK cells in IDE inhibitor counter-screen; HEK293 cytotoxicity, ATP luminescence; actives 28% (n = 1,200); AID 449730; inhibition, % at 5.59 µM; shares compounds with IDE cell inh; in the data active means inhibition above about 22%;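 further: 0% = vehicle wells and 100% = reference cytotoxic drug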
FP fluor counter = fluorescent artifact in IDE inhibitor FP assay | shares compounds with IDE cell inh | FP counterscreen for fluorescent artifacts, IDE probe project | IC50, µM | 30 tested, under 10 active; call rule not given here
* hit, by the source's call.

How did Nc1cc(S(=O)(=O)N2CCOCC2)ccc1N1CCCCC1 do in these assays?
procasp7 counter: -19; IDE cell activ: -6; IDE cell inh: 4; proCasp3 act: -13

How did Cc1ccc(S(=O)(=O)Nc2cc(C(C(=O)OC(C)C)C(=O)C(F)(F)F)c(O)c3ccccc23)c(C)c1 (stereo not drawn) do in these assays?
TPT1 inh: 1; procasp7 counter: -26; IDE cell activ: -2; IDE cell inh: 22*; proCasp3 act: -23; IDE inh confirm: 4; HEK293 tox: 16

How did CCOc1ccc(N2C(=O)c3ccc(C(=O)OCC(=O)N(CC)C4CCS(=O)(=O)C4)cc3C2=O)cc1 (stereo not drawn) do in these assays?
TPT1 inh: -1; procasp7 counter: 9; IDE cell activ: 0; IDE cell inh: 0; proCasp3 act: 2

How did c1cc[n+](CCC[n+]2ccccc2)cc1 do in these assays?
TPT1 inh: 1; procasp7 counter: -4; IDE cell activ: 0; IDE cell inh: 1; proCasp3 act: -2

What do the screens show for `CCc1c(C#N)c(SCc2c(C)noc2C)nc2c1C(=O)CC(C)(C)C2`?
TPT1 inh: 1; procasp7 counter: -6; IDE cell activ: -12; IDE cell inh: 18*; proCasp3 act: 0; IDE inh confirm: 1; HEK293 tox: 32*

How did O=C(CNC(=O)c1sc2ccccc2c1Cl)NCc1cccnc1 do in these assays?
TPT1 inh: -4; procasp7 counter: 3; IDE cell activ: -16; IDE cell inh: 19*; proCasp3 act: 4; IDE inh confirm: 7; HEK293 tox: 9

What do the screens show for `COCCNc1ncnc2c1[nH]c1ccccc12`?
TPT1 inh: -1; procasp7 counter: 2; IDE cell activ: -13; IDE cell inh: 18*; proCasp3 act: -3; IDE inh confirm: 6; HEK293 tox: 18

What do the screens show for `Cc1ccc2c(c1)CCCN2S(=O)(=O)c1cccc(C(=O)Nc2ccccc2C(=O)O)c1`?
TPT1 inh: -5; procasp7 counter: -1; IDE cell activ: -83; IDE cell inh: 41*; proCasp3 act: 0; IDE inh confirm: 23*; HEK293 tox: 26*

Results for O=c1c2ccccc2sn1-c1cc(S(=O)(=O)N2CCOCC2)ccc1N1CCOCC1 ?
TPT1 inh: 2; procasp7 counter: -25; IDE cell activ: -32; IDE cell inh: 59*; proCasp3 act: -16; IDE inh confirm: 59*; HEK293 tox: 17; FP fluor counter: >55

What do the screens show for `Brc1cc2[nH]cnc2c2ccccc12`?
TPT1 inh: 3; procasp7 counter: -4; IDE cell activ: -39; IDE cell inh: 22*; proCasp3 act: -2; IDE inh confirm: 11; HEK293 tox: 16

Results for O=C1S/C(=C\C=C\c2ccco2)C(=O)N1c1ccc(O)cc1 ?
TPT1 inh: 11; procasp7 counter: -5; IDE cell activ: 1; IDE cell inh: 0; proCasp3 act: -5

Results for O=C1c2cc(O)cc(O)c2C(=O)c2c1cc(O)c([C@@H](CO)CCO)c2O ?
TPT1 inh: 17; procasp7 counter: -4; IDE cell activ: 5; IDE cell inh: 0; proCasp3 act: -6

Results for CCC(=O)N1CCN(c2nc(-c3ccc(Cl)cc3)cs2)CC1 ?
TPT1 inh: 2; procasp7 counter: -1; IDE cell activ: -15; IDE cell inh: 18*; proCasp3 act: -5; IDE inh confirm: 10; HEK293 tox: 19

Results for CCOC(=O)C1(CC2CCCCO2)CCN(C(=O)Nc2ccc(C(=O)OC)cc2)CC1 (stereo not drawn) ?
TPT1 inh: -1; procasp7 counter: 9; IDE cell activ: 7; IDE cell inh: 10; proCasp3 act: -1

How did CCc1sc(C(=O)Nc2nc(-c3ccccn3)cs2)cc1C do in these assays?
procasp7 counter: -2; IDE cell activ: -6; IDE cell inh: 19*; proCasp3 act: -1; IDE inh confirm: 6; HEK293 tox: 50*

Results for Cc1nc2ncnn2c(N2CCCC(C(=O)Nc3ccc4c(c3)CCC4)C2)c1C (stereo not drawn) ?
TPT1 inh: 0; procasp7 counter: 0; IDE cell activ: -34; IDE cell inh: 17*; proCasp3 act: 3; IDE inh confirm: 12; HEK293 tox: 44*

How did COc1cc2[nH]c3c(N4CCN(c5ccc(Cl)cc5)CC4)ncnc3c2cc1OC do in these assays?
TPT1 inh: -5; procasp7 counter: 4; IDE cell activ: -29; IDE cell inh: 52*; proCasp3 act: 2; IDE inh confirm: 27*; HEK293 tox: 38*

How did COc1ccc(-n2c(N)c(C(=O)NCc3ccco3)sc2=S)cc1 do in these assays?
TPT1 inh: -8; procasp7 counter: -11; IDE cell activ: 6; IDE cell inh: 2; proCasp3 act: -4

What do the screens show for `Cc1ccc[n+](CC(=O)c2ccc(-c3ccccc3)cc2)c1`?
TPT1 inh: 3; procasp7 counter: -2; IDE cell activ: 1; IDE cell inh: 22*; proCasp3 act: 7; IDE inh confirm: 8; HEK293 tox: 16

What do the screens show for `OC1(c2cccc(C(F)(F)F)c2)CCN(c2ncnc3c2[nH]c2ccccc23)CC1`?
TPT1 inh: 2; procasp7 counter: -6; IDE cell activ: -10; IDE cell inh: 19*; proCasp3 act: 2; IDE inh confirm: 7; HEK293 tox: 35*

What do the screens show for `COc1ccc(NS(=O)(=O)c2ccc(N/N=C/c3ccc(N4CCOCC4)cc3)c([N+](=O)[O-])c2)cc1`?
TPT1 inh: 8; procasp7 counter: 5; IDE cell activ: 0; IDE cell inh: 3; proCasp3 act: -1

Results for Cc1ccc(C(=O)OCC(=O)N(C)c2ccccc2)c(C)c1 ?
TPT1 inh: -4; procasp7 counter: -2; IDE cell activ: -1; IDE cell inh: 9; proCasp3 act: 4

How did CC(C)CC(=O)NC(c1cccs1)c1ccc2cccnc2c1O (stereo not drawn) do in these assays?
TPT1 inh: 10; procasp7 counter: -2; IDE cell activ: -2; IDE cell inh: 17*; proCasp3 act: 2; IDE inh confirm: 8; HEK293 tox: 106*

Results for CC(=O)c1ccc2c3c(cccc13)C(=O)N(c1c(C)nn(C)c1C)C2=O ?
TPT1 inh: 0; procasp7 counter: 8; IDE cell activ: -1; IDE cell inh: 4; proCasp3 act: -4
